This is a sample that favours compounds with a hit; in the whole collection about 0.95% have one here.
ASAP1 GAP inh: inhibitors of human ASAP1 ArfGAP activity. actives 0.19% (n = 360,000). Q9ULH1. inhibition, % at 16.5 µM. ASAP1-stimulated ARF1 GTP hydrolysis, GDP FP detection. AID 624377; in the data active = inhibition above about 25%;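 note: 0% = vehicle with enzyme and substrate and 100% = no enzyme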
CSN deneddyl inh: CSN deneddylation inhibition. Q92905. Purified CSN, SCF-Nedd8-OG deneddylation, fluorescence polarization. inhibition, % at 12.5 µM. actives 0.38% (n = 360,000). AID 651999;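 active = pattern-corrected inhibition above about 35%, with an unprinted fluorescence ratio check between 0.5 and 1.5, limit read from the data, passing the limit was not always enough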;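 note: 0% = enzyme with substrate and 100% = substrate without enzyme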
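Assay system: Purified human Csn5 enzyme expressed in HEK293T cells | Amount: Enzyme 0.24 nM | Measured by: Fluorescence polarization readout | Medium: Tris/NaCl/DTT buffer, pH 7.5 | Compound dosing: One concentration, 12.5 µM, 0.25% DMSO | Times: 90 min incubation of compound, enzyme and substrate at room temperature | Control set: no-enzyme wells high, enzyme-with-substrate wells low | Read-out: % inhibition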
ARFGAP1 inh: rat ARFGAP1 inhibition; Arfgap1-stimulated ARF1 GTP hydrolysis, GDP FP detection; actives 0.26% (n = 360,000); inhibition, % at 16.5 µM; Q62848; AID 651572;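 active = inhibition above a per-plate limit, mean inhibition of low control wells plus 3 SD, cut at about 25% in these data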;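 note: 0% = DMSO wells with enzyme and 100% = wells lacking Arfgap1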
Target sequence (Q62848 1-136 limits assumed): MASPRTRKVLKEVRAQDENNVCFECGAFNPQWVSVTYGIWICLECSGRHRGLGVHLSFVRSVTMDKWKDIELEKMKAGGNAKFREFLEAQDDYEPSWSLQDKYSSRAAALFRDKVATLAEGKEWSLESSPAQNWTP
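material = rat Arfgap1 catalytic domain, aa 1-136 | also added = human ARF1(Δ1-17)-GTP substrate | compound dosing = one concentration, 16.5 µM, DMSO 1.26% | times = GTP hydrolysis reaction 2 h at 25 °C | measured by = FP, GDP Alexa 633 tracer displaced from anti-GDP antibody, 620/688 nm | evaluation = percent inhibition of Arfgap1-stimulated GTP hydrolysis | replication = single well per compound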
HNF4A DNA FP: change in binding of human HNF4 alpha to DNA | P41235 | HNF4a-FITC DNA binding, fluorescence polarization, 1 h | activity change, % at 10 µM | actives 0.3% (n = 360,000) | AID 1224865; in the data active = activity change above about 30%, passing the limit was not always enough
Target sequence (P41235 whole entry, looked up): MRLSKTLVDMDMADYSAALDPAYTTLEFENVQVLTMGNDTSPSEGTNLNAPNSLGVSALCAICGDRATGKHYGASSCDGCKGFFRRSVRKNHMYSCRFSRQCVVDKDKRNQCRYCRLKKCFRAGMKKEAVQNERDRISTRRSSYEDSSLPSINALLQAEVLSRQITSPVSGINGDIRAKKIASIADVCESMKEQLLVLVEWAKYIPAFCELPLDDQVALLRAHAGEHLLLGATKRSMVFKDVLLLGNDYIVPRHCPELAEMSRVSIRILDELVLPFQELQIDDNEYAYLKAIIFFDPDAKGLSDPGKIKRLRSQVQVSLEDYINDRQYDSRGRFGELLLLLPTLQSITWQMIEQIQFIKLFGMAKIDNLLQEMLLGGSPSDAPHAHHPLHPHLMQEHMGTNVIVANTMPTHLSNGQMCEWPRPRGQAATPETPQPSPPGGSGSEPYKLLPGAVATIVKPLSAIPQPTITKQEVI
Active calls of the source: *.

NN1C(=O)/C(=C\c2ccco2)SC1=S was read as ASAP1 GAP inh 7.3, CSN deneddyl inh 37.8, ARFGAP1 inh -3.8 and HNF4A DNA FP -6.3.
`Cn1c(=O)c2c(ncn2Cc2ccc(O)c([N+](=O)[O-])c2)n(C)c1=O` gave ASAP1 GAP inh -11.0 and ARFGAP1 inh 2.3.
Nc1c2c(nc3ccccc13)CCC2 was read as ASAP1 GAP inh -5.5, CSN deneddyl inh -0.5, ARFGAP1 inh 1.0 and HNF4A DNA FP 34.9*.
Screening COc1ccc2nc(SCC(N)=O)cc(C)c2c1 returned ASAP1 GAP inh 6.3, CSN deneddyl inh 4.2, ARFGAP1 inh 3.8 and HNF4A DNA FP 3.3.
`COc1ccc2[nH]c(C(=O)N/N=C/c3ccccc3OC)cc2c1` gave ASAP1 GAP inh 14.1, CSN deneddyl inh -2.3, ARFGAP1 inh 12.2 and HNF4A DNA FP -2.5.
O=C(CNC(=O)c1cccc(F)c1)N/N=C/c1cc(Br)ccc1OC(=O)/C=C/c1ccco1 was read as ASAP1 GAP inh -4.2, CSN deneddyl inh 14.8, ARFGAP1 inh 3.3 and HNF4A DNA FP -4.0.
O=C1C(Nc2ccc(O)cc2)=C/C(=N/S(=O)(=O)c2cccs2)c2ccccc21 was read as ASAP1 GAP inh 31.9*, CSN deneddyl inh 21.3, ARFGAP1 inh 9.0 and HNF4A DNA FP -0.6.
`N=c1c2c(n(Cc3ccc(Cl)cc3)c3c1CCC3)CCC2` gave ASAP1 GAP inh 7.7, CSN deneddyl inh 0.5, ARFGAP1 inh 3.8 and HNF4A DNA FP 41.9*.
For O=C(/C=C/c1cn(CC(O)CN2CCCCCC2)c2ccccc12)c1cccs1 (stereo not drawn) the results were ASAP1 GAP inh 4.5, CSN deneddyl inh 34.5, ARFGAP1 inh 8.6 and HNF4A DNA FP 23.3.
For Nc1[nH]c(C(=O)c2ccc(Br)cc2)c(-c2cccc3ccccc23)c1C(=O)NCCc1c[nH]c2ccccc12 the results were ASAP1 GAP inh 8.7 and ARFGAP1 inh 17.3.
Screening CCn1nc(NC(=O)c2cccs2)c2cc3ccccc3nc21 returned ASAP1 GAP inh 1.3, CSN deneddyl inh -0.1, ARFGAP1 inh 9.3 and HNF4A DNA FP 3.9.
Screening COc1ccc(N2CC(C)(C)[C@H](CC(=O)Nc3ccccc3)C2=O)cc1 returned ASAP1 GAP inh -4.6, CSN deneddyl inh -0.9, ARFGAP1 inh 4.2 and HNF4A DNA FP -10.9.
Screening O=C(N1CCCCC1)C1(c2ccccc2)CCCCC1 returned ASAP1 GAP inh 8.1, CSN deneddyl inh 37.3*, ARFGAP1 inh 0.6 and HNF4A DNA FP -1.2.
CC(=O)C(C(C)=O)C1(O)C(=O)c2ccccc2C1=O was read as ASAP1 GAP inh 27.2*, CSN deneddyl inh 6.7, ARFGAP1 inh 31.5* and HNF4A DNA FP -2.9.
Screening CC(C)CC1=C/C(=C/c2ccc(-c3ccccc3)o2)C(=O)O1 returned ASAP1 GAP inh -13.5, CSN deneddyl inh 38.0*, ARFGAP1 inh -9.4 and HNF4A DNA FP -16.9.
Screening Oc1sc(C=Nc2ccc(F)cc2)c2ccccc12 returned ASAP1 GAP inh 7.1, CSN deneddyl inh 11.5, ARFGAP1 inh -3.2 and HNF4A DNA FP 35.8*.
CCOC(=O)c1cnn2c(C)cc(-c3ccccc3)nc12 was read as ASAP1 GAP inh -7.9, CSN deneddyl inh -5.0, ARFGAP1 inh 4.9 and HNF4A DNA FP 52.9*.
For CC(C(=O)Nc1ccc(C(=O)O)c(O)c1)N1C(=O)/C(=C\c2ccco2)SC1=S (stereo not drawn) the results were CSN deneddyl inh 53.2* and HNF4A DNA FP -14.1.
`Cc1[nH]nc2c1C(c1ccc(Br)cc1)N(c1ccccc1)C2=O` (stereo not drawn) gave ASAP1 GAP inh 1.0 and ARFGAP1 inh -9.8.
CCN(CC)c1ccc(/C=C2\CCC(/C=C(\C#N)C(=O)Nc3ccccc3F)=C2N2CCOCC2)cc1 was read as ASAP1 GAP inh 17.0, CSN deneddyl inh 15.6, ARFGAP1 inh 5.1 and HNF4A DNA FP 18.4.
C=C(C)C(O)CC/C(C)=C/Cc1c(O)ccc(C(=O)/C=C/c2ccc(O)cc2)c1O (stereo not drawn) was read as ASAP1 GAP inh 13.6, CSN deneddyl inh 8.3, ARFGAP1 inh 20.6 and HNF4A DNA FP 4.0.
`Cc1ccc(N2C(=O)[C@@H]3[C@H](C2=O)C2c4ccccc4C=CN2[C@@H]3C(=O)c2ccco2)cc1` (stereo partly drawn) gave ASAP1 GAP inh 26.0*, CSN deneddyl inh 0.3, ARFGAP1 inh 3.1 and HNF4A DNA FP 4.1.
For Cc1ccc(NC2=C/C(=N\S(=O)(=O)c3cccs3)c3ccccc3C2=O)c(C)c1 the results were CSN deneddyl inh 9.3 and HNF4A DNA FP -2.5.
For COc1cc(/C=C(\C#N)C(=O)c2c[nH]c3ccccc23)cc(OC)c1O the results were ASAP1 GAP inh 8.6, CSN deneddyl inh 165.9, ARFGAP1 inh -3.9 and HNF4A DNA FP 83.8*.
COc1ccc(C(=O)c2sc3nc(-c4ccccc4)ccc3c2N)cc1OC was read as ASAP1 GAP inh 1.4, CSN deneddyl inh 16.9, ARFGAP1 inh -1.7 and HNF4A DNA FP 68.7*.
For CCOc1ncccc1C(=O)NNC(=O)c1ccccc1-n1cccc1 the results were ASAP1 GAP inh -4.1, CSN deneddyl inh -0.8, ARFGAP1 inh 1.7 and HNF4A DNA FP -1.7.
COc1cc(OC)c(OC)cc1/C=C1\Oc2cc(OCC(=O)N3Cc4ccccc4C[C@H]3C(=O)O)ccc2C1=O was read as CSN deneddyl inh 91.8 and HNF4A DNA FP 61.2*.
For CCN1c2ccccc2NC2C1C(C(C)=O)C(=O)N2c1ccc(Cl)cc1 (stereo not drawn) the results were ASAP1 GAP inh 0.0, CSN deneddyl inh 25.4, ARFGAP1 inh -3.4 and HNF4A DNA FP 44.8*.
Screening COc1ccccc1N/C=C/c1onc(C)c1[N+](=O)[O-] returned ASAP1 GAP inh -2.9, CSN deneddyl inh 19.6, ARFGAP1 inh -7.3 and HNF4A DNA FP 69.2*.
C[C@@H]1C=CCCO[C@]12C(=O)N(Cc1ccccc1C(F)(F)F)c1cccc(Br)c12 was read as ASAP1 GAP inh 2.4 and ARFGAP1 inh -2.0.
Nc1[nH]c(=O)nc2snnc12 was read as ASAP1 GAP inh -4.8, CSN deneddyl inh 2.7, ARFGAP1 inh 7.1 and HNF4A DNA FP 1.6.
`COCCC(=O)N1CCC(n2nccc2NC(=O)CCc2ccccc2)CC1` gave ASAP1 GAP inh -6.6, CSN deneddyl inh 1.0, ARFGAP1 inh 8.4 and HNF4A DNA FP 0.9.
CC(C)C[C@H]1CN([C@@H](Cc2ccccc2)CN2CCC[C@@H]2CN2C(=O)C(=O)NC[C@@H]2Cc2ccc(O)cc2)C(=O)C(=O)N1CC1CCCCCC1 was read as ASAP1 GAP inh 10.8, CSN deneddyl inh 36.6*, ARFGAP1 inh 6.3 and HNF4A DNA FP 2.5.
Screening C/C(=N\Nc1ccc([N+](=O)[O-])cc1)c1cc2ccccc2o1 returned ASAP1 GAP inh 8.7, CSN deneddyl inh 25.1, ARFGAP1 inh 2.2 and HNF4A DNA FP 55.9*.
